Measured values gathered from unrelated publications.
Target: Cyclin-dependent kinase 2 (CDK2, Homo sapiens, UniProt P24941)
Method: competition with immobilised ligand

Structure (SMILES)	observed	concentration	remaining binding [%]
O=C(c1ccc(Nc2ncc(Cl)c(-c3cc4ccccc4s3)n2)cc1)N1CCC(N2CCCC2)CC1	binding	1 µM	12
CCN1CCN(Cc2ccc(C(=O)Nc3ccc(C)c(Oc4ccc5c(c4)CC(=O)N5)c3)cc2C(F)(F)F)CC1	binding	1 µM	82
CO[C@H]1CC[C@H](CNc2ccc(S(=O)(=O)NC(=O)c3ccc(N4CCN(CC5=C(c6ccc(Cl)cc6)CC(C)(C)CC5)CC4)cc3Oc3cnc4[nH]ccc4c3)cc2[N+](=O)[O-])CC1	cell-free assay	1 µM	100
Nc1ncc2c(n1)-c1c([nH]c3ccc(C#CC4CC4)cc13)CCCC2	binding	1 µM	85
COc1cnc(Nc2cccc(S(N)(=O)=O)c2)nc1N1CCN(c2ccccc2)CC1	binding	1 µM	98
Nc1cnc(N2CCc3cc(S(=O)(=O)Nc4c(F)cc(Cl)cc4F)cc(N4CCCC4=O)c32)nc1	cell-free assay	1 µM	100
O=C(NCCCN1CCOCC1)c1ccc(Nc2nccc(-c3cc4ccccc4s3)n2)cc1	binding	1 µM	66
CN(CCCC(F)(F)F)c1nccc(-c2cnn3ncccc23)n1	binding	1 µM	100
Cn1nc(C(F)(F)F)cc1-c1cnc(N2CCc3cc(S(=O)(=O)Nc4c(F)cc(Cl)cc4F)cc(N4CCCC4=O)c32)nc1	cell-free assay	1 µM	100
CC(C)(C)c1ccc(-c2nc(CBr)nn2-c2cccc(O)c2)cc1	cell-free assay	10 µM	90
c1cncc(-c2cccc(Nc3nccc(NC4CCCCC4)n3)c2)c1	binding	10 µM	81
C[C@H](c1ccc(F)cc1)N(Cc1cccc(C(=O)O)c1)C(=O)c1cnc2ccccc2c1	cell-free assay	1 µM	100
C[C@@H]1CN(c2ccc3ncc(-c4ccc5[nH]nc(C6CC6)c5c4)n3n2)C[C@H](C)O1	binding	50 nM	100
COc1ccc2c(c1)O[C@H](c1ccc(OC)c(OC)c1)C[C@@H]2NC(=O)C1(c2ccc3c(c2)OC(F)(F)O3)CC1	cell-free assay	1 µM	100
O=C(NCCCN1CCOCC1)c1ccc(Nc2ncc(Cl)c(-c3ccc(Cl)s3)n2)cc1	binding	1 µM	62
O=C(NCC1CCOCC1)c1n[nH]cc1NC(=O)c1c(F)cccc1F	binding	1 µM	49
